STAT1 act = STAT1 signaling activators, primary screen, cell-based, HTS, luciferase reporter; NIH 3T3 STAT1-luciferase reporter, IFN-gamma, luminescence; 100% = IFN-gamma alone, no compound; activation (% of control), % at 5.5 µM; actives 2.6% (n = 200,000);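 active means activation above the screen-wide mean activation plus 3 SD, cut at about 130% in these data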;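 further: raw ratio to IFN-gamma control signal so 100% means no change and 0% no light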
STAT1 inh = STAT1 signaling inhibitors, primary screen, cell-based, HTS, luciferase reporter; actives 0.35% (n = 200,000); NIH 3T3 STAT1-luciferase reporter, IFN-gamma, luminescence; inhibition, % at 5.5 µM;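 active means inhibition above a set limit, the mean inhibition across all tested compounds plus 3 SD, cut at about 34% in these data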;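 further: 0% = IFN-gamma with DMSO and 100% = IFN-gamma with 300 µM nifuroxazide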
STAT3 act = IL-6 driven STAT3 reporter potentiators, primary screen, U3A cells, luciferase, luminescence, MLSCN library. IL-6 STAT3-luciferase reporter; 100% = signal with IL-6 EC80 alone. activation (% of control), % at 5.6 µM. actives 0.91% (n = 190,000). AID 871, 2007;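 active means activation above the screen-wide mean of compound activation plus 3 SD, cut at about 130% in these data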;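 further: 0% = background luminescence of wells with medium and substrate only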
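Test system: STAT3-luciferase reporter U3A cells; Detection: reporter luminescence signal; Times: 1 h compound pre-exposure, 6 h IL-6 stimulation, 37 °C; Benchmarks: IL-6-only high control; Also added: IL-6 stimulus at 33 ng/mL final.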
APP 5'UTR act = activators of APP 5'UTR luciferase reporter, primary screen, SH-SY5Y cells. SH-SY5Y APP 5'UTR luciferase reporter, luminescence; zero percent = DMSO vehicle wells. AID 1276, 2008. activation, % at 2 µM. actives 1% (n = 190,000);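 active means activation above a set limit, based on mean plus 3 SD of controls, cut at about 140% in these data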
NF-kB neuron act = activators of NF-kB expression in neurons, primary screen, cell-based, HTS; human neuronal cells, NF-kB reporter expression; hits give high values; fold change at 12.5 µM; actives 1.6% (n = 190,000); AID 1239, 2008; in the data active means fold change above about 3.3
STAT3 inh-1 = IL-6 driven STAT3 reporter inhibitors, primary screen, U3A cells, luciferase, luminescence, MLSCN library. IL-6 STAT3-luciferase reporter; host cell line lacks STAT1. inhibition, % at 5.5 µM. actives 0.89% (n = 190,000). AID 862, 2007;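 active means inhibition above the mean inhibition across all screened compounds plus 3 SD, cut at about 44% in these data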;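 further: 0% = DMSO only wells and 100% = 100 µM nifuroxazide control wells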
STAT3 inh-2 = STAT3 reporter inhibitors, retest of hits, confirmation, U3A cells, luciferase, luminescence | shares compounds with STAT3 inh-1 | IL-6 STAT3 luciferase reporter; cell line lacks STAT1 | inhibition, % at 5.7 µM | actives 45% (n = 1,200);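 active means inhibition above the hit cutoff computed for the primary STAT3 screen, cut at about 44% in these data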;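 further: 0% = IL-6 plus DMSO and 100% = IL-6 plus nifuroxazide control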
NFkB inh STAT3ct = NF-kB reporter inhibitors in human cells, confirmation, counter-screen for STAT3 inhibitor project, cell-based, HEK293T, luciferase, TNF-alpha stimulus. shares compounds with STAT3 inh-1. TNF-alpha induced. inhibition, % at 5.7 µM. actives 36% (n = 1,200). AID 1308, 2008;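 active means inhibition above the mean of solvent-only control wells plus 3 SD, cutoff set per campaign, cut at about 13% in these data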;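 further: 0% = TNF-alpha with DMSO and 100% = TNF-alpha with MG high control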
STAT1 inh STAT3c = STAT1 reporter inhibitors, IFN-gamma induced, confirmation, counter-screen for STAT3 inhibitor project, cell-based, NIH 3T3, luciferase luminescence | actives 27% (n = 1,200) | shares compounds with STAT3 inh-1 | NIH 3T3 STAT1-luciferase reporter | inhibition, % at 5.7 µM;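 active means inhibition above the mean plus 3 SD of solvent-only control wells, limit set per screening run, cut at about 16% in these data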;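 further: 0% = DMSO with IFN-gamma and 100% = nifuroxazide control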
An asterisk follows results filed as active; · = no result given. Sampled rows, rich in hits. Any-hit rate of the full collection: about 5.1%.

SMILES	STAT1 act	STAT1 inh	STAT3 act	APP 5'UTR act	NF-kB neuron act	STAT3 inh-1	STAT3 inh-2	NFkB inh STAT3ct	STAT1 inh STAT3c
COc1cccc(C2CC(c3cccc(NS(C)(=O)=O)c3)=NN2C(=O)c2ccccc2)c1OC (stereo not given)	108	-9	93	-2	0.9	9	·	·	·
COc1ccc(OC)c(NC(=O)CSc2ncnc3c2cnn3-c2ccccc2Cl)c1	76	31	35	11	3.3*	79*	81*	31*	26*
O=C(c1cc(-c2ccc(F)cc2)on1)N1CCCC1	121	-23	66	80	3.5*	46*	10	-34	-84
Cc1ccc2c(c1)NCC(C(=O)NCc1ccccc1)O2 (stereo not given)	98	3	98	-10	1.3	2	·	·	·
O=C(c1ccco1)N1CCN(c2cc(N3CCOCC3)c(F)cc2[N+](=O)[O-])CC1	95	3	98	-13	0.98	11	·	·	·
Cn1nc(CC(=O)Nc2cccc3ncccc23)c2ccccc2c1=O	89	12	66	13	0.67	46*	33	5	17*
C=CCNc1nnc(Cl)c2ccccc12	101	1	95	-1	1.2	15	·	·	·
Clc1ccc(OCc2nc(-c3ccccn3)no2)c(Br)c1	107	-8	56	138*	3.2	57*	13	-16	-124
O=C1/C(=C/c2c[nH]c3ccccc23)CCC/C1=C\c1c[nH]c2ccccc12	110	-11	90	19	1	12	·	·	·
COc1cccc(C(=O)/C=C/Nc2cccc(O)c2)c1	87	20	15	148*	12*	102*	96*	14*	23*
Nc1[nH]c(N=NC(=O)c2ccccc2)c2ccccc12	142*	-47	99	132	3.4*	-1	·	·	·
COc1cc(C2CC(=O)c3c([nH]c(C(=O)OCCOC(C)C)c3C)C2)cc(OC)c1OC (stereo not given)	77	26	55	-22	0.53	59*	46*	12	21*
Cc1cccc(NC2=C(Cl)C(=O)OC2NC(=O)c2ccccc2)c1 (stereo not given)	100	0	97	-1	1.1	5	·	·	·
CN(C(=O)c1ccc(OC2CCN(CCc3ccccc3)CC2)cc1)C1CCCCC1	94	6	100	1	1.5	6	·	·	·
N#CCCNc1c(Cl)cc(Cl)cc1C(=O)O	98	2	108	-1	1.1	-5	·	·	·
O=C(CCl)Nc1cc(-c2ccccc2)nn1-c1ccccc1	90	11	62	-4	3	48*	29	-7	-24
O=C(NCc1cccc(CNC(=O)C(=O)NCc2ccco2)c1)C(=O)NCc1ccco1	99	-1	100	-11	1.1	1	·	·	·
Cc1occc1C(=O)N/N=C/c1ccccn1	120	-24	104	-2	1.4	-2	·	·	·
O=C(Nc1ccc2c(c1)OCO2)C1CCN(C(=O)c2ccc([N+](=O)[O-])cc2)CC1	98	3	100	-3	1.1	8	·	·	·
Oc1ccc(Cl)cc1C1=NNC(c2cc(Br)cc3c2OCOC3)C1 (stereo not given)	104	-7	91	11	1.3	13	·	·	·
CCOC(=O)c1ccc(NC(=O)CC2COc3ccccc3O2)cc1 (stereo not given)	97	1	88	·	1	17	·	·	·
Cc1ccc2oc(-c3cccc(NC(=O)Cn4cnc5c(=O)n(C)c(=O)n(C)c54)c3)nc2c1	113	-15	97	94	2.6	4	·	·	·
COc1ccc(C(=O)Nc2cc(C)on2)cc1	122	-22	83	92	3.1	26	·	·	·
Cc1ccc(CN=C2Nc3ccccc3CS2)cc1	102	-2	57	143*	6.8*	59*	-4	-27	-100
CCc1ccc(S(=O)(=O)Nc2cc(SCC(=O)O)c(O)c3ccccc23)cc1	100	-2	109	-6	0.69	-6	·	·	·
SMILES	STAT1 act	STAT1 inh	STAT3 act	APP 5'UTR act	NF-kB neuron act	STAT3 inh-1	STAT3 inh-2	NFkB inh STAT3ct	STAT1 inh STAT3c
O=C1C2C3c4ccccc4C(c4ccccc43)C2c2nc3ccccc3n21 (stereo not given)	93	3	48	-26	1.1	64*	59*	12	-2
CCSc1ncc(/C=N/Nc2ccc(Cl)cc2)n1C	160*	-66	150*	70	5.7*	-52	·	·	·
O=C(Nc1nc(-c2cc3ccccc3o2)cs1)c1ccc(S(=O)(=O)N2CCCC2)cc1	81	21	53	13	0.65	58*	77*	25*	20*
Cc1cc(C(=O)Cn2cc(C(F)(F)F)ccc2=O)c(C)n1-c1ccccc1	102	-2	93	4	1.2	7	·	·	·
Cc1ccc(C)c(C(=O)COC(=O)c2cccc(N3C(=O)c4c(C)nc5ccccc5c4C3=O)c2)c1	110	-11	60	141*	0.42	50*	45*	29*	44*
COc1ccc(OCC(=O)Nc2nccs2)cc1	69	31	43	104	3.9*	69*	29	-17	-40
COc1cccc(-c2nc3ccccc3s2)c1O	123	-27	65	212*	6.4*	44*	-4	-11	-43
CC(C)(C)c1ccc(S(=O)(=O)CCc2ccccn2)cc1	129*	-32	116	12	1.7	-15	·	·	·
Cc1cccc(C)c1NC(=O)N1CCN(c2nc3ccccc3s2)CC1	97	4	55	-5	1.5	56*	57*	8	4
COCc1nc2sc3c(c2c(=O)[nH]1)CCCC3	102	-2	92	-8	1.5	8	·	·	·
COc1cc(/C=N/Nc2nc3ccccc3[nH]2)ccc1O	114	-16	96	17	2.2	8	·	·	·
O=C(Nc1nnc(-c2ccco2)s1)c1ccccc1	125	-28	64	161*	4.2*	47*	13	-29	-100
Cc1cc(C)c2nc(NC(=O)c3ccc(OCC4CCCO4)cc3)sc2c1 (stereo not given)	107	-8	60	14	1.4	47*	36	0	-11
O=C(COC(=O)CCSc1ccccc1)Nc1cc(F)ccc1F	102	-4	110	18	1.1	-5	·	·	·
Cc1cccc(/C(N)=N/OC(=O)N2c3ccccc3Sc3ccccc32)c1	102	-3	86	13	1.4	27	·	·	·
